hDAT+cocaine – modulates human dopamine transporter uptake under cocaine; Q01959; LLC-PK1 hDAT cells, [14C]-dopamine uptake with cocaine IC80; actives deviate in either direction; B-score at 10 µM; hit rate 1.3% among 110,000; AID 449768;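 active = Z score or B-score, a plate-position-corrected score, falls beyond the plate's 99.7% confidence bounds, in either direction; inactive = both scores lie inside the 99.7% bounds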;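 also: scored against the spread of the other compound wells on the same plate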
Measles CPE – protection of cells from measles virus; hit rate 1.5% among 140,000; protection (pct of control), % at 4 µM; Measles virus-infected cells, CPE protection, absorbance; in the data active = protection mostly above about 24%, no sharp cut-off; inactive = mostly below about 26%
Phagocytosis inh – blocks phagocytosis by macrophages; J774A.1 macrophage IgG-bead phagocytosis, imaging; inhibition, % at 5 µM; hit rate 0.07% among 110,000;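 active = inhibition above the mean of the plate negative controls plus 5 SD, cut at about 13% in these data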;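 also: phagocytic index as fraction of beads internalized from green versus red external bead signal; plate controls were DMSO negative control for no effect and cytochalasin-D positive control for full effect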
Cav3 T inh – human Cav3.2 channel inhibition, primary screen; O95180; Cav3.2-expressing cells, Fluo-4 calcium fluorescence FDSS; active compounds read low; B-score at 10 µM; hit rate 4% among 100,000;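 active = single-dose well whose peak fluorescence ratio is a statistical outlier from its plate by either plate-standardised score or position-corrected B-score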
Rev-RRE block – HIV Rev-RRE protein-RNA interaction inhibition; P05866; inhibition, % at 8 µM; hit rate 0.79% among 97,000; Rev peptide-RRE RNA binding, FRET;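 active = inhibition above the screen-wide mean plus 3 SD, cut at about 35% in these data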;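 also: 0% = median DMSO wells and 100% = median Neomycin B control wells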
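assay system = Cy5-tagged RRE RNA duplex with fluorescein-tagged Rev peptide | incubation = 5 + 15 min at 25 °C | also added = labelled Rev peptide | measure = % inhibition of FRET ratio versus controls | benchmarks = DMSO wells as 0% and neomycin B wells as 100% inhibition | measured by = FRET fluorescence readout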
Pyk2 oligo antag – antagonists of human Pyk2 oligomerization; z-score (the deposit names both 25 µM and 10 µM); Q293 cells, Pyk2 FERM NanoBiT luminescence; active compounds read low; hit rate 0.83% among 99,000; Q14289;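 active = Z-score of -3 or lower, scaled per plate to the spread of control and sample wells; inactive = z-score above -3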;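 also: negative z-score means lost luminescence so less FERM oligomerization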
An asterisk follows results filed as active; nt = no result given; [ ] = another dose, or the depositor's remark. The list is not random: actives were taken first. Their share in the collection is about 5.9%.

SMILES	hDAT+cocaine	Measles CPE	Phagocytosis inh	Cav3 T inh	Rev-RRE block	Pyk2 oligo antag
COc1cccc(-n2ccnc2SCC(=O)Nc2cc(OC)ccc2OC)c1	1.5*	8	0	nt	11	0.56
CCOc1ccc(CC(=O)Nc2sc(Cc3ccccc3)cc2C(N)=O)cc1OCC	0.56	21	-1	0.02	1	-0.8
CCc1cccc(NC(=O)Cc2cn(C)c3ccccc23)c1	0.6	18	-3	-7.7*	5	-1.2
O=c1nccc(NCc2ccco2)[nH]1	0.22	14	1	-0.24	nt	0.98
CCOC(=O)C1=C(C)C(c2cccc(Oc3ccccc3)c2)NC(=S)N1 (stereo not given)	nt	21	1	nt	nt	nt
CCN1CCN(Cc2nc3c(c(=O)n(C)c(=O)n3C)n2CCc2ccccc2)CC1	-3*	6	nt	-0.031	nt	nt
Cc1c(N2C(=O)/C(=C/c3cccc4ccccc34)SC2=S)c(=O)n(-c2ccccc2)n1C	-0.76	nt	nt	-0.51	0	-0.81
NS(=O)(=O)c1ccc(NC(=S)Nc2nn(Cc3ccc(Cl)cc3Cl)cc2Cl)cc1	nt	11	-1	nt	nt	nt
Cc1ccc(S(=O)(=O)N2CCCC2)cc1S(=O)(=O)N1CCCC1	-0.93	16	-1	1.5	-1	0.16
Cc1c(N2C(=O)/C(=C/c3ccccc3)SC2=S)c(=O)n(-c2ccccc2)n1C	2.6*	3	nt	1.4	9	-0.15
CCN(CC)C(=O)N1CCc2ccccc2C1CN1C(=O)c2ccccc2C1=O (stereo not given)	0.024	nt	nt	-4.2*	8	-0.62
CCN(CC)S(=O)(=O)c1ccc(OC)c(NC(=O)CSc2cc(Cl)ccc2Cl)c1	nt	5	-4	nt	nt	nt
CCOC(=O)NC(NC(=S)Nc1ccccc1[N+](=O)[O-])C(Cl)(Cl)Cl (stereo not given)	-3.5*	19	nt	-1.4	4	0.91
Cc1ccc(NC(=O)COc2ccc3oc4c(c3c2)CCCC4)nc1	-0.68	9	0	0.62	6	1.6
COc1ccc(-c2nnc(N3CCCCC3)c3ccccc23)cc1	0.013	20	nt	-4.6*	15	-1.4
c1ccc2cc(CSCc3nc4ccccc4[nH]3)ccc2c1	nt	2	-6	nt	nt	nt
CC(C)(C)NC(=O)CCN(/N=C/c1ccc([N+](=O)[O-])o1)C1=NS(=O)(=O)c2ccccc21	nt	27	-3	nt	nt	nt
Brc1ccc(-c2noc3c2-c2nc(-c4ccccc4)sc2CC3)cc1	-2.9	nt	nt	0.98	nt	nt
CN(C)c1ccc(NC(=O)c2cc3c(=O)n4ccccc4nc3n2C)cc1	0.34	nt	nt	-0.97	-1	-0.17
O=C(CN1C(=O)c2ccccc2C1=O)OC(C(=O)c1ccc(Cl)cc1)c1ccccc1 (stereo not given)	0.093	14	nt	-2.7	16	0.21
COc1ccc(N(CC(=O)Nc2ccc3c(c2)OCO3)S(=O)(=O)c2ccccc2)c(OC)c1	0.14	8	0	-2.6	10	-3.2*
CC[n+]1c(/C=C/C=C/N(C(C)=O)c2ccccc2)sc2ccccc21	-0.21	6	nt	-4.6*	129*[fluorescence artefact?]	0.05
O=C(Nc1ccc(/C=C/c2nc3ccccc3o2)cc1)c1ccc(F)cc1	0.48	16	nt	-1.6	13	0.09
CC(Sc1nnc(C(F)(F)F)n1C)C(=O)NC(N)=O (stereo not given)	-0.62	60*	-4	0.49	2	-0.17
COc1ccc(-n2c(Cc3cccn3C)nnc2SCC(=O)Nc2cc(Cl)ccc2OC)cc1	1.7	6	0	-7.5*	nt	nt
SMILES	hDAT+cocaine	Measles CPE	Phagocytosis inh	Cav3 T inh	Rev-RRE block	Pyk2 oligo antag
O=C(Nc1ccn(Cc2ccccc2)n1)c1cccc(Cn2cc([N+](=O)[O-])cn2)c1	nt	9	-6	nt	nt	nt
Cc1cccc(C)c1NC(=O)/C(=C/c1ccco1)c1ccccc1	0.71	12	-1	-8.6*	-3	-0.81
Cc1ccc(C)c(NC(=S)NC(NC(=O)/C=C/c2ccccc2)C(Cl)(Cl)Cl)c1 (stereo not given)	0.082	25	-1	-6.9*	4	-0.75
COC(=O)C1=C(C)N(Cc2ccco2)C(=O)N[C@H]1c1ccc(Br)cc1	nt	7	nt	nt	nt	nt
O=C(COC(=O)C1(c2ccc(F)cc2)CCCC1)N1CCN(C(=O)c2ccco2)CC1	-1.1	8	-1	-5.4*	6	-0.06
Cc1cc(/C=C(\C#N)C(=O)NCc2cccs2)c(C)n1-c1ccccc1F	1.4	9	3	-4.8*	3	-1.7
O=C1c2ccccc2-c2onc3c(Oc4ccccc4)cc(O)c1c23	nt	1	-2	nt	4	nt
CCOC(=O)c1cccc(NC(=O)CSc2nnc(-c3cccnc3)n2CC)c1	2.2	2	0	1.7	3	-0.13

Assay outcomes from PubChem.
